Results taken from article PMC3513776 (Journal of molecular recognition : JMR, 2012).

How the values were obtained:
[1] = cited from earlier work
[2] = test system: A and F1*S variants of human AGP; conditions: cited from earlier work
[3] = biological target: F1*S variant of human AGP (Homo sapiens, UniProt P02763); test: ITC of drug binding to the separated F1*S variant of AGP; conditions: 30°C
Method in brief: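 F1*S variant resolved from re-purified commercial human AGP on copper(II) IMAC (20 mM HEPES pH 7.4 load; 0→100% 300 mM imidazole, 1 mL/min). Degassed protein (140 μM, 20 mM HEPES pH 7.4) titrated with 5→16 mM drug in dialysate, 240 s intervals, 360 rpm, 30°C. Drug-into-buffer dilution heat subtracted. Integrated peaks vs molar ratio fitted by Marquardt for n, Ka, ΔH.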

A variant of human AGP = A variant of human AGP (Homo sapiens, UniProt P19652); test: ITC of drug binding to the separated A variant of AGP; conditions: 30°C
human AGP = test: Isothermal titration calorimetry; type: binding; conditions: ITC, 30°C, heterogeneous AGP preparation

CN(C)CCC=C1c2ccccc2CCc2ccccc21 [amitriptyline]
pKa of the N,N-dimethylpropan-1-amine side chain [1]: 9.2 | difference in affinity between A and F1*S [2]: > 20 fold | thermodynamic binding signature ([3]; F1*S variant): comparable enthalpy and entropy gains | lower binding affinity of the F1*S variant (vs A variant) ([3]; separated variants): 4 fold | thermodynamic binding signature (A variant of human AGP; A variant): dominant favorable entropy gain and a smaller, albeit favorable enthalpy gain | greater affinity for the A variant compared to the F1*S variant (A variant of human AGP; separated variants): 4 fold

CN(C)CCCN1c2ccccc2Sc2ccc(Cl)cc21 [chlorpromazine]
affinity for both variants [2]: comparable | binding energetics, A versus F1*S variant (A variant of human AGP; separated variants): comparable for both variants

CC(C)N(CCC(C(N)=O)(c1ccccc1)c1ccccn1)C(C)C (stereo not drawn) [disopyramide]
affinity for the F1*S [2]: very low | variant selectivity of binding [2]: selectively bind to the A variant

CN(C)CC/C=C1\c2ccccc2CSc2ccccc21 [dothepin]
lower affinity for AGP compared to amitriptyline (human AGP): ~ 2.5 fold

CN1CCN2c3ccccc3Cc3ccccc3C2C1 (stereo not drawn) [miaserine]
lower affinity for AGP compared to amitriptyline (human AGP): ~ 6 fold
